# Data: ChEMBL document CHEMBL2177002, “Antifungal spectrum, in vivo efficacy, and structure-activity relationship of ilicicolin h” (ACS Med Chem Lett, 2012)
# Active and inactive are the calls of the source. The rule behind the calls is not given here.
# Legend:
# [1] = Inhibition of Saccharomyces cerevisiae MY 2141 cytochrome b-c1 complex Qn site in ubiquinol:Cytochrome c reductase
# Saccharomyces cerevisiae = experiment: Antifungal activity against Saccharomyces cerevisiae MY 2141 in glycerol-based medium after 24 hrs by NCCLS broth microdilution method; format: functional; conditions: MY 2141, 24 h
# [2] = Inhibition of Saccharomyces cerevisiae MY 2141 electron transport protein complex 2/3 using succinate as substrate assessed as decrease in oxygen consumption measured for 3 mins
# [3] = Inhibition of Saccharomyces cerevisiae MY 2141 electron transport protein complex 1/3 using NADH as substrate assessed as decrease in oxygen consumption measured for 3 mins
# Candida albicans [4] = experiment: Ratio of MIC for Candida albicans 16 harboring cytochrome b Q22E mutant to MIC for wild type Candida albicans; format: functional
# Cryptococcus neoformans [5] = experiment: Antifungal activity against Cryptococcus neoformans MY 2061 infected in DBA/2 mouse assessed as reduction in spleen fungal burden at 100 mg/kg, ip bid; format: functional, organism-based; design: dose 100 mg/kg
# Summary of the method: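 Mice with disseminated C. neoformans MY2061 infection (8 × 10⁵ cfu/mouse). Dosed twice daily at 100 or 50 mg/kg, oral or intraperitoneal, in 5% aqueous DMSO. Spleen burden measured as log cfu/g of spleen and compared by Excel t test (p < 0.05).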
# Aspergillus flavus = experiment: Antifungal activity against Aspergillus flavus MF 383 after 24 hrs by NCCLS broth microdilution method; format: functional, organism-based
# Pichia kudriavzevii = experiment: Antifungal activity against Candida krusei CLY 549 after 24 hrs by NCCLS broth microdilution method; format: functional; conditions: CLY 549, 24 h
# [6] = Clearance in mouse; format: ADME, organism-based; conditions: in vivo
# [7] = Inhibition of Saccharomyces cerevisiae MY 2141 NADH:cytochrome c oxidoreductase
# Candida albicans [8] = experiment: Antifungal activity against Candida albicans MY 1055 after 24 hrs by NCCLS broth microdilution method; format: functional; conditions: MY 1055, 24 h
# [9] = Inhibition of rhesus monkey liver NADH:cytochrome c oxidoreductase; design: species or system Macaca mulatta
# Candida albicans [10] = experiment: Ratio of MIC for Candida albicans 7 harboring cytochrome b G37D mutant to MIC for wild type Candida albicans; format: functional
# Candida albicans [11] = experiment: Antifungal activity against fluconazole-resistant Candida albicans MY 2301 after 24 hrs by NCCLS broth microdilution method; format: functional; conditions: MY 2301, 24 h
# Clavispora lusitaniae = experiment: Antifungal activity against Candida lusitaniae MY 1396 after 24 hrs by NCCLS broth microdilution method; format: functional; conditions: MY 1396, 24 h
# Candida albicans [12] = experiment: Ratio of MIC for Candida albicans 11 harboring cytochrome b G37C mutant to MIC for wild type Candida albicans; format: functional
# Candida albicans [13] = experiment: Ratio of MIC for Candida albicans 5 harboring cytochrome b G37S mutant to MIC for wild type Candida albicans; format: functional
# [14] = system: Meyerozyma guilliermondii; experiment: Antifungal activity against Candida guilliermondii CLY 308 after 24 hrs by NCCLS broth microdilution method; format: functional; conditions: CLY 308, 24 h
# Candida albicans [15] = experiment: Antifungal activity against Candida albicans MY 1055 infected in DBA/2 mouse assessed as reduction in kidney fungal burden administered as po bid for 2 days post infection measured after 4 days; format: functional; conditions: MY 1055, Kidney
# Summary of the method: (§1)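 DBA/2 mice infected intravenously with 5.4 × 10⁴ cfu of C. albicans MY1055. Dosed orally twice daily for 2 days in 10% aqueous DMSO at 50, 25, 12.5 and 6.25 mg/kg. Kidney Candida burden determined 4 days after infection and compared with vehicle-treated controls by Excel t test (p < 0.05). ED90 is the dose giving 90% reduction of kidney C. albicans.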
# Cryptococcus neoformans [16] = experiment: Antifungal activity against Cryptococcus neoformans MY 2061 after 40 hrs by NCCLS broth microdilution method; format: functional; conditions: MY 2061, 40 h
# Candida albicans [17] = experiment: Antifungal activity against Candida albicans MY 1055 infected in DBA/2 mouse assessed as reduction in kidney fungal burden at 50 mg/kg, po bid administered 2 days post infection measured after 4 days relative to vehicle-treated control; format: functional, organism-based; design: dose 50 mg/kg; summary of the method: as §1
# Candida albicans [18] = experiment: Ratio of MIC for Candida albicans 4 harboring cytochrome b G37S mutant to MIC for wild type Candida albicans; format: functional
# [19] = Inhibition of bovine ubiquinol-cytochrome c reductase after 2 mins by stopped flow rapid scanning spectroscopy; design: species or system Bos taurus
# Candida albicans [20] = experiment: Ratio of MIC for Candida albicans 3 harboring cytochrome b G37D mutant to MIC for wild type Candida albicans; format: functional
# [21] = system: Meyerozyma guilliermondii; experiment: Antifungal activity against Candida guilliermondii CLY 346 after 24 hrs by NCCLS broth microdilution method; format: functional; conditions: CLY 346, 24 h
# Candida albicans [22] = experiment: Antifungal activity against Candida albicans MY 1055 infected in DBA/2 mouse assessed as reduction in kidney fungal burden administered as iv tid after 24 hrs; format: functional; conditions: MY 1055, Kidney
# Summary of the method: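 Abbreviated 24 h version of the disseminated C. albicans kidney-burden model in mice. Dosing intravenous, thrice daily, at total doses of 50 or 25 mg/kg/day. Kidney burden compared with controls by Excel t test (p < 0.05). ED90 expressed as mg/kg/day.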
# [23] = Inhibition of ubiquinol:cytochrome c reductase in presence of 50% mouse plasma; format: cell-free
# Summary of the method: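 Cytochrome c reductase assay run with mouse plasma added at increasing percentages, up to 50%, to gauge the effect of plasma protein binding on inhibition.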
# Nakaseomyces glabratus = experiment: Antifungal activity against Candida glabrata CLY 574 after 24 hrs by NCCLS broth microdilution method; format: functional; conditions: CLY 574, 24 h
# Candida albicans [24] = experiment: Antifungal activity against Candida albicans MY 1055 assessed as inhibition of whole cell oxygen consumption at 0.003 ug/mL after 15 mins; format: functional; conditions: MY 1055, 0.25 h
# Candida albicans [25] = experiment: Antifungal activity against Candida albicans after 24 hrs by NCCLS broth microdilution method in presence of 10% mouse plasma; format: functional
# Candida albicans [26] = experiment: Antifungal activity against Candida albicans MY 1055 in glucose-based medium after 24 hrs by NCCLS broth microdilution method; format: functional; conditions: MY 1055, 24 h
# Candida parapsilosis = experiment: Antifungal activity against Candida parapsilosis ATCC 22019 after 24 hrs by NCCLS broth microdilution method; format: functional; conditions: Lodderomyces parapsilosis, ATCC 22019, 24 h
# [27] = Inhibition of Saccharomyces cerevisiae MY 2141 electron transport protein complex 1/3 using glycerol-3-phosphate as substrate assessed as decrease in oxygen consumption measured for 3 mins
# [28] = Selectivity ratio of IC50 for bovine NADH:cytochrome c oxidoreductase to IC50 for Saccharomyces cerevisiae MY 2141 NADH:cytochrome c oxidoreductase
# Candida albicans [29] = experiment: Ratio of MIC for Candida albicans 8 harboring cytochrome b G37S mutant to MIC for wild type Candida albicans; format: functional
# Aspergillus fumigatus = experiment: Antifungal activity against Aspergillus fumigatus MF 5668 after 24 hrs by NCCLS broth microdilution method; format: functional; conditions: MF 5668, 24 h
# Candida albicans [30] = experiment: Ratio of MIC for Candida albicans 12 harboring cytochrome b Q22E mutant to MIC for wild type Candida albicans; format: functional
# [31] = Inhibition of Saccharomyces cerevisiae MY 2141 electron transport protein complex 4 using ascorbate/TMPD as substrate assessed as decrease in oxygen consumption measured for 3 mins
# Candida albicans [32] = experiment: Ratio of MIC for Candida albicans 5 harboring cytochrome b G37D mutant to MIC for wild type Candida albicans; format: functional
smiles,measurement,setting,value
C/C=C/[C@@H]1[C@H]2C[C@@H](C)CC[C@@H]2C(C)=C[C@H]1C(=O)c1c(O)c(-c2ccc(O)cc2)c[nH]c1=O [ILICICOLIN H],IC50,[1],3 nM
same,MIC,Saccharomyces cerevisiae,0.012 µg/mL
same,IC50,[2],1 µg/mL
same,IC50,[3],0.08 µg/mL
same,Ratio,Candida albicans [4],250
same,Activity,Cryptococcus neoformans [5],Active
same,Activity,Aspergillus flavus,inactive
same,MIC,Pichia kudriavzevii,0.01 µg/mL
same,clearance,[6],16 mL/min/kg
same,IC50,[7],2.31 nM
same,MIC,Candida albicans [8],0.04 µg/mL
same,IC50,[9],0.5 µg/mL
same,Ratio,Candida albicans [10],250
same,MIC,Candida albicans [11],0.04 µg/mL
same,MIC,Clavispora lusitaniae,0.01 µg/mL
same,Ratio,Candida albicans [12],250
same,Ratio,Candida albicans [13],250
same,MIC,[14],0.01 µg/mL
same,ED90,Candida albicans [15],15.4 mg/kg
same,MIC,Cryptococcus neoformans [16],0.1 µg/mL
same,Activity,Candida albicans [17],Active
same,Ratio,Candida albicans [18],250
same,IC50,[19],200 nM
same,Ratio,Candida albicans [20],250
same,MIC,[21],0.01 µg/mL
same,ED90,Candida albicans [22],22.3 mg/kg/day
same,inhibition,[23],inactive
same,MIC,Nakaseomyces glabratus,0.01 µg/mL
same,inhibition at 0.003 µg/mL,Candida albicans [24],100%
same,MIC,Candida albicans [25],> 1 µg/mL
same,MIC,Candida albicans [26],> 50 µg/mL
same,MIC,Candida parapsilosis,0.01 µg/mL
same,IC50,[27],0.02 µg/mL
same,Ratio IC50,[28],> 70
same,Ratio,Candida albicans [29],250
same,MIC,Aspergillus fumigatus,0.08 µg/mL
same,Ratio,Candida albicans [30],250
same,IC50,[31],> 10 µg/mL
same,Ratio,Candida albicans [32],250
